# Measured values pooled from the literature.
# Compare with care: the assays were run in different laboratories.
# Target: LIM domain kinase 1 (LIMK1, Homo sapiens, UniProt P53667)
Structure (SMILES),observed,method,tested at,remaining binding
CC(=O)N1CCC(c2ccc(C(=O)NC(=N)N)cc2C(F)(F)F)CC1,cell-free assay,competition with immobilised ligand,1 µM,100%
Cc1cnn2ncc(-c3ccnc(N(C)C)n3)c2c1,binding,,1 µM,100%
COc1cc(-c2cn(C3CCc4c(F)cccc4N(CC(F)(F)F)C3=O)nn2)ccc1-n1cnc(C)c1 (stereo not drawn),cell-free assay,competition with immobilised ligand,1 µM,100%
O=C(NCCCN1CCOCC1)c1ccc(Nc2nccc(-c3cc4ccccc4s3)n2)cc1,binding,competition with immobilised ligand,1 µM,53%
CCC(=N\O)/C(C)=C/c1ccc(F)cc1,cell-free assay,competition with immobilised ligand,1 µM,78%
O=C(NCCCN1CCOCC1)c1ccc(Nc2ncc(Cl)c(-c3ccc(Cl)s3)n2)cc1,binding,competition with immobilised ligand,1 µM,83%
COc1cnc(Nc2cccc(S(N)(=O)=O)c2)nc1N1CCN(c2ccccc2)CC1,binding,competition with immobilised ligand,1 µM,100%
N[C@@H]1CCN(c2nccc(-c3cnn4ncccc34)n2)C1,binding,,1 µM,73%
FC(F)(F)Oc1cccc(-c2cnc3ccc(-c4ccncc4)nn23)c1,cell-free assay,competition with immobilised ligand,5 µM,81%
COc1ncc2cc3ccccc3nc2c1C#N,cell-free assay,competition with immobilised ligand,5 µM,98%
O=C(Nc1c[nH]nc1C(=O)NC1CCNCC1)c1cc(F)cc(F)c1,binding,competition with immobilised ligand,1 µM,97%
CNCc1ccccc1-c1csc([C@@H](C)Nc2nc(C)nc3cc(OC)c(OC)cc23)c1,cell-free assay,competition with immobilised ligand,1 µM,99%
C[C@@H]1CCN(c2nccc(-c3cnn4ncccc34)n2)C1,binding,,1 µM,100%
c1cncc(-c2cccc(Nc3nccc(NC4CCCCC4)n3)c2)c1,binding,competition with immobilised ligand,10 µM,56%
N#CC1(c2ccccn2)CCN(Cc2cc(C(=O)N3CCCC3)c(=O)n3ccccc23)CC1,cell-free assay,competition with immobilised ligand,1 µM,98%
F[C@@H]1CCN(c2nccc(-c3cnn4ncccc34)n2)C1,binding,,1 µM,89%
O=C(c1ccc(Nc2nccc(-c3cc4ccccc4s3)n2)cc1)N1CCC(N2CCCC2)CC1,binding,competition with immobilised ligand,1 µM,20%
CN(CCCC(F)(F)F)c1nccc(-c2cnn3ncccc23)n1,binding,,1 µM,86%
Nc1ncc2c(n1)-c1c([nH]c3ccc(C#CC4CC4)cc13)CCCC2,binding,competition with immobilised ligand,1 µM,96%
CN(C)c1ncc(F)c(-c2cnn3ncccc23)n1,binding,,1 µM,89%
O=C(NCc1ncc(C(F)(F)F)cc1Cl)c1ccc2c(c1)C1(CCS(=O)(=O)CC1)[C@@H](C1CC1)N2S(=O)(=O)c1ccc(F)cc1,cell-free assay,competition with immobilised ligand,1 µM,91%
